Activity calls are given as the source filed them. The calls are words filed in the database; no cut-off is given here.

Data on 17 molecules can be found in ChEMBL document CHEMBL1138351, “Small, potent, and selective diaryl phosphonate inhibitors for urokinase-type plasminogen activator with in vivo antimetastatic properties” (J Med Chem, 2007).

For assay [1], the species on record is Homo sapiens. Description: Selectivity index, ratio of IC50 for human thrombin to IC50 for human uPA. The gist of the method:
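Selectivity index is IC50(thrombin)/IC50(uPA). Thrombin: human plasma-derived, about 5 mU, 580 µM S-2366, Tris pH 8.3. uPA: human, about 1 mU, 250 µM S-2444, 50 mM Tris pH 8.8. Both had 15 min preincubation at 37 °C, 405 nm initial rates in duplicate, and a four-parameter logistic fit.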

Assay [2] is filed under the species Homo sapiens. Description: Selectivity index, ratio of IC50 for human recombinant tPA to IC50 for human uPA.
The species entered for assay [3] is Homo sapiens. The assay can be described thus: Selectivity index, ratio of IC50 for human factor 10a to IC50 for human uPA.
Assay [4] is filed under the species Homo sapiens. Description: Selectivity index, ratio of IC50 for human plasmin to IC50 for human uPA. The gist of the method: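 Selectivity index is IC50(plasmin)/IC50(uPA). Plasmin: human plasma-derived, about 5 mU, 580 µM S-2366, Tris pH 7.4. uPA: human, about 1 mU, 250 µM S-2444, 50 mM Tris pH 8.8. Both had 15 min preincubation at 37 °C, 405 nm initial rates in duplicate, and a four-parameter logistic fit.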

The target in assay [5] is T1, Urokinase-type plasminogen activator (Homo sapiens, UniProt P00749).
In assay [6] the target is T2, Coagulation factor X (Homo sapiens, UniProt P00742). Description: Inhibition of factor 10a. In outline:
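Human factor Xa (FX activated with Russell's viper venom) at about 5 mU was preincubated with inhibitor (0–250 µM final) for 15 min at 37 °C. […] IC50 came from a four-parameter logistic fit.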

Assay [7] concerns the target T3, Prothrombin (Homo sapiens, UniProt P00734). Description: Inhibition of human thrombin. The gist of the method:
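Human plasma thrombin was assayed at 37 °C in Tris pH 8.3. […] Initial rate was read at 405 nm, in duplicate. IC50 was obtained from a four-parameter logistic fit.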

Assay [8] has as its target T2, Coagulation factor X. The assay can be described thus: Inhibition of factor 10a at 250 uM.
In assay [9] the target is T1, Urokinase-type plasminogen activator. This is another data set of the same source.
In assay [10] the target is T3, Prothrombin. Description: Inhibition of thrombin at 100 uM.
For assay [11], the target named is Tissue-type plasminogen activator (Homo sapiens, UniProt P00750). Description: Inhibition of human recombinant tPA.
The target in the next assay is Plasminogen (Homo sapiens, UniProt P00747). The assay can be described thus: Inhibition of human plasmin. The gist of the method:
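Plasmin from human plasma at about 5 mU was preincubated with inhibitor (0–250 µM final) for 15 min at 37 °C. Substrate was S-2366 at 580 µM in Tris pH 7.4. Initial rate was read at 405 nm, in duplicate. IC50 came from a four-parameter logistic fit.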

For assay [12], the target named is T3, Prothrombin. Description: Inhibition of human thrombin at 250 uM. In outline:
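Human plasma thrombin was assayed at 37 °C in Tris pH 8.3. IC50 was obtained from a four-parameter logistic fit.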

Assay [13] has as its target T2, Coagulation factor X. The assay can be described thus: Inhibition of factor 10a at 62 uM.

T2 sequence (P00742 41-179 limits assumed): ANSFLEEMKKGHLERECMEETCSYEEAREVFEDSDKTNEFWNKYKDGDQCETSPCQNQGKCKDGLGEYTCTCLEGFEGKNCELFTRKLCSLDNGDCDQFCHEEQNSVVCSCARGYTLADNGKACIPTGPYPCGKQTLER
T2 sequence (P00742 235-488 limits assumed): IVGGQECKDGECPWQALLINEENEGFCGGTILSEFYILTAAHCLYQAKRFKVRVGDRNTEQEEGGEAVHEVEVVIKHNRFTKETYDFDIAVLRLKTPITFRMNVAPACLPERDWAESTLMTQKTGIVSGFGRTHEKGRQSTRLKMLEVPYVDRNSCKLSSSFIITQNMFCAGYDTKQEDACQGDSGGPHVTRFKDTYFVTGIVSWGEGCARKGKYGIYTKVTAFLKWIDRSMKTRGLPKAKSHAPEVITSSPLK
Sequence of Plasminogen (P00747 97-580 limits assumed): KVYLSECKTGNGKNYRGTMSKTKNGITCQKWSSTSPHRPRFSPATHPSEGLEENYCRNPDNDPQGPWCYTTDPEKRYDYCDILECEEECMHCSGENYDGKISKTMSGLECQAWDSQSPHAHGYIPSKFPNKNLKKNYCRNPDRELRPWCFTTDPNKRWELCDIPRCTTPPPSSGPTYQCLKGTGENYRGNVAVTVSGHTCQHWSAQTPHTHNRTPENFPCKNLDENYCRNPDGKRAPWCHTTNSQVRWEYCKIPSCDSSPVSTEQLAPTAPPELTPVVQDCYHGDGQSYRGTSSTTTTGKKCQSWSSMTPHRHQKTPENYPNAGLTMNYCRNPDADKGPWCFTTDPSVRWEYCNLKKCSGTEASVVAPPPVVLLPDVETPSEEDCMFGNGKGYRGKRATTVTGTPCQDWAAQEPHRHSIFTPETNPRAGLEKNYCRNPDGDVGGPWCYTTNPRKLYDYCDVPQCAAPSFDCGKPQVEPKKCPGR
Sequence of Plasminogen (P00747 581-810 limits assumed): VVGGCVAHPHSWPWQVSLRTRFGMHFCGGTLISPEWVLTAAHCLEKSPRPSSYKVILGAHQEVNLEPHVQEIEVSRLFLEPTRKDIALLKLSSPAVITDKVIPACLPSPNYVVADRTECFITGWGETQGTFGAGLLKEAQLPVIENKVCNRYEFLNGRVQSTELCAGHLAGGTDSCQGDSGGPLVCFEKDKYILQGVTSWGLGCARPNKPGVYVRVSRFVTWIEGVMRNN
Sequence of Tissue-type plasminogen activator (P00750 whole entry): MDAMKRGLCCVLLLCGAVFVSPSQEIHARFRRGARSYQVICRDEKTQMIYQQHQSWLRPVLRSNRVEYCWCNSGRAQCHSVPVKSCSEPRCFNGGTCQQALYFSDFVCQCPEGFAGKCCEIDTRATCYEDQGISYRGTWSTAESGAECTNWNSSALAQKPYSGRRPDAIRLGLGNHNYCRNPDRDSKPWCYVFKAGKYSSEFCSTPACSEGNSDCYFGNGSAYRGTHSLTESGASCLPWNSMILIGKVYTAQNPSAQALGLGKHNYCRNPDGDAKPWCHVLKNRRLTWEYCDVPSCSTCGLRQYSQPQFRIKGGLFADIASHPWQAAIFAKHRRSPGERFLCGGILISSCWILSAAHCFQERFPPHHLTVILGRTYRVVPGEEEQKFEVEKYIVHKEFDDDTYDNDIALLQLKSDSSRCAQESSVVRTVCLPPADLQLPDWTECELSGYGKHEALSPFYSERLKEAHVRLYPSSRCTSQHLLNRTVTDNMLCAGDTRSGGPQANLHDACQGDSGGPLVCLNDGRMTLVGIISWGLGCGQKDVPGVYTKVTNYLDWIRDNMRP

For `N=C(N)c1ccc(CCC(NC(=O)OCc2ccccc2)P(=O)(Oc2ccccc2)Oc2ccccc2)cc1` (stereo not drawn), the Ratio IC50 in the assay listed under Homo sapiens [1] is 20; in the assay listed under Homo sapiens [2] it was 70; in the assay filed under Homo sapiens [3], 15; in the assay filed under Homo sapiens [4], 7. In [5], this molecule showed a Kapp of 140 M⁻¹ s⁻¹.
With `CS(=O)(=O)NC(Cc1ccc(NC(=N)N)cc1)P(=O)(Oc1ccccc1)Oc1ccccc1` (stereo not drawn), the IC50 against Coagulation factor X [6] stood at 250 µM; against Prothrombin [7], 125 µM. Also, in assay [5], the Kapp was 140000 M⁻¹ s⁻¹.
In [5], `N=C(N)Nc1ccc(CC(NS(=O)(=O)c2cccc3ccccc23)P(=O)(Oc2ccccc2)Oc2ccccc2)cc1` (stereo not drawn) showed a Kapp of 7300 M⁻¹ s⁻¹.
Regarding `N=C(N)c1ccc(CC(NC(=O)OCc2ccccc2)P(=O)(Oc2ccccc2)Oc2ccccc2)cc1` (stereo not drawn), the inhibition against Coagulation factor X [8] stood at 65%. In assay [5], this molecule displayed a Kapp of 2000 M⁻¹ s⁻¹.
Regarding `CC(=O)Nc1ccc(OP(=O)(Oc2ccc(NC(C)=O)cc2)C(Cc2ccc(NC(=N)N)cc2)NS(C)(=O)=O)cc1` (stereo not drawn), the Ratio IC50 amounted to 700 in the assay filed under Homo sapiens [1], 1000 in the assay listed under Homo sapiens [2] and 550 in the assay listed under Homo sapiens [4]. Also, the inhibition at Coagulation factor X [8] was determined as 55%. The molecule also showed a Kapp in assay [5] of 210000 M⁻¹ s⁻¹.
Turning to `CC(=O)Nc1ccc(OP(=O)(Oc2ccc(NC(C)=O)cc2)C(Cc2ccc(NC(=N)N)cc2)NC(=O)OCc2ccccc2)cc1` (stereo not drawn), the Ratio IC50 in the assay listed under Homo sapiens [1] is 90; in the assay filed under Homo sapiens [2], 1700; in the assay listed under Homo sapiens [3] it was 23000; in the assay listed under Homo sapiens [4] it was 200. In assay [5], the Kapp was 80000 M⁻¹ s⁻¹.
Take `CC(=O)NC(Cc1ccc(NC(=N)N)cc1)P(=O)(Oc1ccccc1)Oc1ccccc1` (stereo not drawn): the Kapp in [5] was determined as 1.4e+06 M⁻¹ s⁻¹. This molecule also registered an IC50 in assay [9] of 0.0072 µM.
With `N=C(N)Nc1ccc(CC(NC(=O)c2ccccc2)P(=O)(Oc2ccccc2)Oc2ccccc2)cc1` (stereo not drawn), the Kapp in assay [5] stood at 2400 M⁻¹ s⁻¹.
As for `N=C(N)c1ccc(C(NC(=O)OCc2ccccc2)P(=O)(Oc2ccccc2)Oc2ccccc2)cc1` (stereo not drawn), the Kapp in assay [5] was 43 M⁻¹ s⁻¹.
`C[C@H](NC(=O)[C@@H](CO)NS(=O)(=O)Cc1ccccc1)C(=O)NCc1ccc(NC(=N)N)cc1`: on Prothrombin [10], the outcome was inactive. For the same molecule, the results for the inhibition constant Ki (in [11]; in assay [9]; on Plasminogen) were more than 2.5 µM, 0.016 µM and 40 µM, respectively.
On to `CC(C)c1cc(C(C)C)c(S(=O)(=O)NC(Cc2ccc(NC(=N)N)cc2)P(=O)(Oc2ccccc2)Oc2ccccc2)c(C(C)C)c1` (stereo not drawn), for which the values for the Ratio IC50 in the assay filed under Homo sapiens [2], in the assay listed under Homo sapiens [3] and in the assay filed under Homo sapiens [4] were 60, 80 and 500, respectively. On Prothrombin [12], this molecule registered an inhibition of 60%. The same molecule showed a Kapp in [5] of 1600 M⁻¹ s⁻¹.
Consider `CCOC(=O)NC(Cc1ccc(NC(=N)N)cc1)P(=O)(Oc1ccccc1)Oc1ccccc1` (stereo not drawn), for which the Kapp in assay [5] is 40000 M⁻¹ s⁻¹.
For the molecule `C[C@H](NC(=O)[C@@H](CO)NS(=O)(=O)Cc1ccccc1)C(=O)NC(Cc1ccc(NC(=N)N)cc1)P(=O)(Oc1ccccc1)Oc1ccccc1` (stereo partly drawn), the results for the 50% inhibitory concentration (IC50) (against Coagulation factor X [6]; in [9]) were 33.5 µM and 0.004 µM, respectively.
For `N=C(N)Nc1ccc(CC(NS(=O)(=O)Cc2ccccc2)P(=O)(Oc2ccccc2)Oc2ccccc2)cc1` (stereo not drawn), the inhibition against Coagulation factor X [13] came to 59%. Further, the Kapp in [5] came out at 19000 M⁻¹ s⁻¹.
Consider `N=C(N)Nc1ccc(CNC(=O)OCc2ccccc2)cc1`, for which the inhibition constant (Ki) (in [11]; at Coagulation factor X [6]; at Plasminogen; on Prothrombin [7]) was more than 1000 µM in each case.
In turn, `N=C(N)Nc1ccc(CC(NC(=O)OCc2ccccc2)P(=O)(Oc2ccccc2)Oc2ccccc2)cc1` (stereo not drawn) showed a Kapp in assay [5] of 42000 M⁻¹ s⁻¹.
On to `N=C(N)NCCCC(NC(=O)OCc1ccccc1)P(=O)(Oc1ccccc1)Oc1ccccc1` (stereo not drawn), for which the Ratio IC50 in the assay filed under Homo sapiens [1] came to 0.9; in the assay filed under Homo sapiens [2], 50; in the assay filed under Homo sapiens [4], 35. The IC50 in assay [11] was determined as 44 µM; in assay [9], 0.84 µM; at Plasminogen it was 30 µM; on Prothrombin [7] it was 0.78 µM. Also, at Coagulation factor X [8], the inhibition turned out to be 70%. In addition, the Kapp in [5] was determined as 100 M⁻¹ s⁻¹.
